An excerpt weighted towards active compounds, which were near 2.1% of everything screened.
APJ antag – antagonists of human APJ apelin receptor; P35414; CHO-K1 APJ beta-arrestin complementation, luminescence; inhibition, % at 20 µM; 0.32% of 330,000 active; AID 2521;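 active = inhibition above about 40% at 20 µM, limit read from the data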;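 also: cells challenged with 10 nM apelin-13 agonist together with compound; plate controls were apelin-13 plus DMSO wells for no effect and DMSO wells lacking apelin-13 for full effect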
APJ agonist – agonists of human APJ apelin receptor | P35414 | CHO-K1 APJ PathHunter beta-arrestin, luminescence; 0% DMSO wells, 100% apelin | activation, % at 20 µM | 0.11% of 330,000 active | AID 2520;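 active = activation more than six SD over the plate average, tested at 20 µM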;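 also: 0% = DMSO alone and 100% = apelin-13 at 10 nM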
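Assay system: CHO-K1 cells stably expressing ProLink-tagged human APJ and arrestin–beta-gal acceptor. Compound dosing: 20 µM single point, 1% DMSO. Times: 16-18 h seeding, 90 min dark compound exposure, 60 min detection. Detection: beta-gal luminescence. Evaluation: APJ–arrestin association signal. Controls: negative DMSO alone, positive Apelin-13 at 10 nM.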
EBI2 antag – antagonists of human EBI2 receptor; P32249; EBI2 beta-arrestin recruitment, luminescence, 7a,25-OHC stimulated; inhibition, % at 5 µM; 0.81% of 360,000 active; in the data active = inhibition above about 38%;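 also: enzyme fragment complementation signal reports receptor beta-arrestin coupling in cells; 0% = agonist plus DMSO wells and 100% = wells without agonist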
m5-HT2A agonist – mouse HTR2A agonism via beta-arrestin recruitment | P35363 | CHO-K1 mHTR2A beta-arrestin complementation, luminescence; percent of 30 µM serotonin response | activation, % at 7.6 µM | 0.66% of 360,000 active;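 active = activation above a run cutoff, the mean activation of all tested compounds plus 3 SD, cut at about 14% in these data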;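 also: 0% = plate median of compound wells and 100% = 30 µM serotonin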
Target sequence (P35363 whole entry, looked up): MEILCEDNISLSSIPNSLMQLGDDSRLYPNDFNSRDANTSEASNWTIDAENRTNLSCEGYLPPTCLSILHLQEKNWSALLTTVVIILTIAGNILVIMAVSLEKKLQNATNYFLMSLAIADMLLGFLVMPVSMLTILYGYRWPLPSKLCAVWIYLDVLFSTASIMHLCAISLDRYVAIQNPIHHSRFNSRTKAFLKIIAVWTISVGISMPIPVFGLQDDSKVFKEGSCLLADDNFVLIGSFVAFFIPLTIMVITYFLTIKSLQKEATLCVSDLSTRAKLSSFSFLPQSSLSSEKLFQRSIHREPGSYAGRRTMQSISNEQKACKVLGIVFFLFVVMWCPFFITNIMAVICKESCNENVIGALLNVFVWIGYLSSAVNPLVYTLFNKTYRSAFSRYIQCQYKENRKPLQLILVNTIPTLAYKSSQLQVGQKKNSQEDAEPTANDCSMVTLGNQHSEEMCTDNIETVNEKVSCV
CXCR6 inh – CXCR6 (human) receptor inhibition | O00574 | CHO-K1 PathHunter CXCR6 beta-arrestin, luminescence | inhibition, % at 20 µM | 0.36% of 360,000 active; in the data active = inhibition above about 34%, passing the limit was not always enough;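 also: antagonist mode with CXCL16 agonist at 10 nM final; 0% = 10 nM CXCL16 with DMSO and 100% = unstimulated wells without agonist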
CCR6 antag – blocks CCL20-driven beta-arrestin recruitment at human CCR6 | P51684 | CHO-K1 CCR6 PathHunter beta-arrestin, luminescence, CCL20-stimulated | inhibition, % at 20 µM | 0.49% of 340,000 active | AID 493098;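 active = compounds whose inhibition of the agonist-driven luminescence signal at 20 µM reaches about 50%, limit read from the data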;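 also: cells stimulated with CCL20 at 14 nM final; plate controls were DMSO with CCL20 for no effect and DMSO without agonist for full effect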
APJ ag confirm – confirmation of human APJ apelin receptor agonists. shares compounds with APJ agonist. CHO-K1 APJ PathHunter beta-arrestin, luminescence. activation, % at 20 µM. 10% of 310 active;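 active = activation above 40%, taking the highest of four retests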;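 also: plate controls were DMSO wells for no effect and apelin-13 at 10 nM for full effect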
APJ antag confirm – confirmation of human APJ apelin receptor antagonists. inhibition, % at 20 µM. APJ beta-arrestin recruitment, luminescence, antagonist mode. AID 2766. 66% of 950 active. shares compounds with APJ antag; in the data active = inhibition above about 50%
MOR ag counter – activates human mu opioid receptor in HTR2A counterscreen; shares compounds with m5-HT2A agonist; U2OS OPRM1 beta-arrestin PathHunter, luminescence; DMSO 0%, DAMGO 9.3 µM 100%; activation, % at 9.3 µM; 5.3% of 2,300 active; AID 624380;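 active = mean activation above the mean of DMSO-only wells plus 3 SD, cut at about 0.5% in these data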
HTR2A ag conf – confirmation of mouse HTR2A serotonin receptor agonists | shares compounds with m5-HT2A agonist | CHO-K1 PathHunter beta-arrestin recruitment, luminescence; DMSO 0%, 30 µM serotonin 100% | activation, % at 7.6 µM | 19% of 2,300 active | AID 624381;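 active = mean activation across triplicates above the hit threshold derived in the original primary screen, cut at about 15% in these data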
* = called active by the depositor.

For C[C@@H]1CN([C@H](C)CO)C(=O)CCCn2nncc2CO[C@@H]1CN(C)C(=O)Oc1ccccc1 the results were EBI2 antag -2, m5-HT2A agonist 3 and CXCR6 inh 1.
`O=C(O)COc1ccccc1` gave APJ antag -8, APJ agonist 0, EBI2 antag 0, m5-HT2A agonist 0, CXCR6 inh 0 and CCR6 antag -4.
For COc1cc(/C=C2\C(=O)NC(=O)N(c3ccccc3)C2=O)cc(OC)c1OC the results were APJ antag 5, APJ agonist -5, EBI2 antag -5, m5-HT2A agonist 15*, CXCR6 inh -8, CCR6 antag 2, MOR ag counter 0 and HTR2A ag conf -2.
`C=C1C(=O)O[C@@H]2C[C@@H](C)[C@@H]3C=CC(=O)[C@@]3(C)[C@@H](O)[C@H]12` gave APJ antag 47*, APJ agonist -9, EBI2 antag 57*, m5-HT2A agonist 8, CXCR6 inh 31, CCR6 antag 45 and APJ antag confirm 69*.
Cc1ccc(C(C)C)c(OCC#CCN2CCCC2)c1 was read as APJ antag 11, APJ agonist -3, EBI2 antag -7, m5-HT2A agonist -9, CXCR6 inh 0 and CCR6 antag 1.
For CCCCn1c(NS(=O)(=O)c2ccc(C)cc2)c(C(=O)OCC)c2nc3ccccc3nc21 the results were APJ antag 65*, APJ agonist -14, EBI2 antag 4, m5-HT2A agonist 1, CXCR6 inh -3, CCR6 antag 59* and APJ antag confirm -4.
`CNCCc1ccc(O)c(O)c1` gave APJ antag 11, APJ agonist -3, EBI2 antag -2, m5-HT2A agonist 28*, CXCR6 inh 7, CCR6 antag 15, MOR ag counter 0 and HTR2A ag conf 161*.
`CCC1(C(=O)c2ccccc2)C2c3ccccc3OC(=O)C21C(C)=O` (stereo not drawn) gave APJ antag 15, APJ agonist 1, EBI2 antag -5, m5-HT2A agonist 5, CXCR6 inh 1 and CCR6 antag 18.
`CCCCOCCCn1c(N)c(C(=O)OCCOC)c2nc3ccccc3nc21` gave APJ antag 59*, APJ agonist -20, EBI2 antag 5, m5-HT2A agonist -6, CXCR6 inh 14, CCR6 antag 1 and APJ antag confirm -13.
COc1ccc(CCNCc2sccc2C)cc1 was read as APJ antag -4, APJ agonist 1, EBI2 antag -2, m5-HT2A agonist 25*, CXCR6 inh 0, CCR6 antag 14, MOR ag counter 0 and HTR2A ag conf 9.
CCCCn1c(NC(=O)c2ccco2)c(C(=O)OCC)c2nc3ccccc3nc21 was read as APJ antag 64*, APJ agonist -22, EBI2 antag 18, m5-HT2A agonist -5, CXCR6 inh 21, CCR6 antag 58* and APJ antag confirm 55*.
For CNCCc1c[nH]c2ccc(O)cc12 the results were APJ antag -6, APJ agonist 2, EBI2 antag -3, m5-HT2A agonist 59*, CXCR6 inh 2, CCR6 antag 0, MOR ag counter 0 and HTR2A ag conf 141*.
Screening ClCCOCCCl returned APJ antag 13, APJ agonist -4, EBI2 antag 2, m5-HT2A agonist 4, CXCR6 inh -1 and CCR6 antag 0.
For C/C(CC(c1ccccc1)c1c(O)c2ccccc2oc1=O)=N\NC(N)=S (stereo not drawn) the results were APJ antag -11, APJ agonist 0, EBI2 antag -10, m5-HT2A agonist 2, CXCR6 inh 5 and CCR6 antag -5.
Screening Clc1cccc(CNCCc2ccc3c(c2)OCO3)c1 returned APJ antag 13, APJ agonist -1, EBI2 antag -13, m5-HT2A agonist 32*, CXCR6 inh -3, CCR6 antag 8, MOR ag counter 0 and HTR2A ag conf 8.
Screening CC(C)NS(=O)(=O)c1ccc(OCC(=O)N2CCN(Cc3ccccc3)CC2)cc1 returned APJ antag -3, APJ agonist 5, EBI2 antag 5, m5-HT2A agonist 6, CXCR6 inh 6 and CCR6 antag 7.
Screening CN1CCCC(C(=O)c2ccccc2)C1 (stereo not drawn) returned APJ antag 16, APJ agonist -4, EBI2 antag -7, m5-HT2A agonist 1, CXCR6 inh -8 and CCR6 antag -3.
CN1C[C@H](CO)C=C2c3cccc4[nH]cc(c34)C[C@H]21 was read as APJ antag -127, APJ agonist 17*, EBI2 antag -5, m5-HT2A agonist 30*, CXCR6 inh -8, CCR6 antag 3, APJ ag confirm -4, MOR ag counter 0 and HTR2A ag conf 94*.
Screening CCCN(CCC)C1CCc2cccc(O)c2C1 (stereo not drawn) returned APJ antag -4, APJ agonist -3, EBI2 antag -4, m5-HT2A agonist 53*, CXCR6 inh -4, CCR6 antag -2, MOR ag counter -1 and HTR2A ag conf 92*.
`Cc1nn(Cc2ccccc2)c(C)c1C(=O)O` gave APJ antag 7, APJ agonist -1, EBI2 antag -9, m5-HT2A agonist 15*, CXCR6 inh -2, CCR6 antag 8, MOR ag counter 0.6* and HTR2A ag conf 6.
CC1[C@H]2Cc3ccc(O)cc3[C@]1(C)CCN2CCc1ccccc1 (stereo partly drawn) was read as APJ antag -2, APJ agonist -3, EBI2 antag -4, m5-HT2A agonist -1, CXCR6 inh -5 and CCR6 antag 9.
For CC[C@H]1C2C[C@H]3[C@@H]4N(C)c5ccccc5C45C[C@H](C2[C@H]5O)N3[C@@H]1O (stereo partly drawn) the results were APJ antag 4, APJ agonist -2, EBI2 antag 8, m5-HT2A agonist -11, CXCR6 inh 7 and CCR6 antag -1.
CCOc1cc2[nH]c(=S)n(CCCC(=O)N3CCC4(CC3)OCCO4)c(=O)c2cc1OCC was read as APJ antag 2, APJ agonist 35*, EBI2 antag 0, m5-HT2A agonist 0, CXCR6 inh -1, CCR6 antag -9 and APJ ag confirm 22.

Screening data deposited in PubChem BioAssay by several laboratories.
